# From PubChem BioAssay
# Rows were chosen to be rich in hits. Some 5.7% of all compounds tested hit in one or more screens of this group.
# SKKanGAS inh – blocks kanamycin growth of S. pyogenes SKKanGAS strain. BacTiter-Glo, 6 h. inhibition, % at 7.5 µM. 300,000 compounds, 1.3% hits. AID 1662;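 active = mean replicate score, as percent of positive control median, at least 50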;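 also: strain carries kanamycin resistance gene driven by streptokinase promoter and grows in 40 µg/ml kanamycin; loss of luminescence reflects streptokinase promoter inhibition or plain growth inhibition; 0% = median of DMSO wells and 100% = positive control at its reference dose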
# Calb FLC – affects C. albicans growth with fluconazole; 300,000 compounds, 0.57% hits; C. albicans CaCi-2 (fluconazole-resistant clinical isolate) + fluconazole, Alamar Blue growth, 48 h; growth inhibition, % (no concentration beside the values);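 active = growth inhibition above about 58% in most replicates, limit read from the data, passing the limit was not always enough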;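 also: all wells also contain fluconazole at 8 µg/ml as a sub-toxic cotreatment; 0% = median of DMSO wells and 100% = median of geldanamycin control wells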
# CSC inhib – blocks cancer stem cells; cancer stem cell-like cells viability, luminescence; inhibition, % at 7.5 µM; 300,000 compounds, 1.1% hits; in the data active = inhibition above about 75%; tested in HMLE shEcad cells
# T cruzi inh – T. cruzi replication inhibition; T. cruzi beta-gal in NIH3T3, luminescence, 90 h; inhibition, % (no concentration beside the values); 300,000 compounds, 1.4% hits; AID 1885;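 active = mean inhibition across valid replicates above about 55%, limit read from the data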;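 also: signal also drops with host cell toxicity which is not excluded here; 0% = plate median of DMSO wells and 100% = zero luminescence signal; higher percent means less beta-gal luminescence so fewer parasites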
#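 Assay system: NIH/3T3 host cells with β-galactosidase reporter T. cruzi; input: 5,000 host fibroblasts per well; compound: single 50 nL compound addition per well in DMSO; timing: ≥90 h infection period, 3 h prior cell attachment; measured by: GalScreen β-gal luminescence, detergent lysis, 60 min; evaluation: percent inhibition of parasite-derived β-gal signal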
# Beta cell apopt – blocks beta cell apoptosis. INS-1E cytokine-induced death, ATP luminescence, 48 h; percent of positive-control rescue, neutral wells zero. protection from apoptosis, % (test concentration not listed). 300,000 compounds, 0.8% hits;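 active = Every replicate reaches about 75%, or at least half do and their mean reaches it too, limit read from the data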;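 also: 0% = cytokine-treated negative control wells and 100% = positive control rescue; higher means more ATP so stronger rescue from cytokine killing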
# Mdm2-MdmX inh – human Mdm2/MdmX binding inhibition. SaOS-2 split-luciferase Mdm2/MdmX complementation, luminescence. inhibition, % at 8 µM. 330,000 compounds, 3% hits. O15151+Q00987;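 active = inhibition of at least 50% at 8 µM in the primary screen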
# Target sequence (O15151 whole entry, looked up): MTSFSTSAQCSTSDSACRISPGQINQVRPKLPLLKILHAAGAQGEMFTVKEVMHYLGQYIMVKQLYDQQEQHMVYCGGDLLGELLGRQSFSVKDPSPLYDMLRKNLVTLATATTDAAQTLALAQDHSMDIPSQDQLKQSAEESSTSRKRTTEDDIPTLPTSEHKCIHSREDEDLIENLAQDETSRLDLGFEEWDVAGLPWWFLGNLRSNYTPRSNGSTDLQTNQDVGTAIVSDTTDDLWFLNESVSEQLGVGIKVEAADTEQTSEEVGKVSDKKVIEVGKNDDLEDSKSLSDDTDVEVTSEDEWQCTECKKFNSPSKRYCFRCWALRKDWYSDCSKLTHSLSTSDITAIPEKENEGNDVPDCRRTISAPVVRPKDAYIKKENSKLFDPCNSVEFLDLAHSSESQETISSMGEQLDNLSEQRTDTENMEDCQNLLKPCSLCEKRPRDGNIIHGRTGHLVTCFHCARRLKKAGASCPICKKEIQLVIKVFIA
# Target sequence (Q00987 whole entry, looked up): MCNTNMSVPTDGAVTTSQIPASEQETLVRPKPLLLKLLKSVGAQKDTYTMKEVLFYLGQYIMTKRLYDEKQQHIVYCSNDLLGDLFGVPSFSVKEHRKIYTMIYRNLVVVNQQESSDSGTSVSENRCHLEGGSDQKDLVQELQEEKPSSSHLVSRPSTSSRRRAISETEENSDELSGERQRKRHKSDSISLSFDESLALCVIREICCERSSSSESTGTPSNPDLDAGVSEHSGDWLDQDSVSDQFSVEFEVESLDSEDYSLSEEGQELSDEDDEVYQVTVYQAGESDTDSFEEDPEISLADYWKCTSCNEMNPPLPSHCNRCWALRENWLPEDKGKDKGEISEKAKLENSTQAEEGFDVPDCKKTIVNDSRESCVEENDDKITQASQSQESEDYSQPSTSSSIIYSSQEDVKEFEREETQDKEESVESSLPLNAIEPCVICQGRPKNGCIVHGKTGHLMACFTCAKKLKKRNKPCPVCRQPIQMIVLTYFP
# Mdm2-MdmX conf – confirmation of human Mdm2/MdmX interaction inhibitors | AID 489028 | Mdm2-MdmX binding, luminescent assay | inhibition, % at 8 µM | 10,000 compounds, 55% hits | shares compounds with Mdm2-MdmX inh; in the data active = inhibition above about 40%
# Full FLuc ctr – full-length luciferase inhibition in Mdm2/MdmX counter-screen; shares compounds with Mdm2-MdmX inh; SaOS-2 full-length luciferase counterscreen, luminescence; inhibition, % at 8 µM; 6,200 compounds, 77% hits;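 active = mean inhibition at 8 µM reaching about 37%, which flags the compound as non-specific, limit read from the data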;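 also: p53-null SaOS-2 cells with luciferase driven by a doxycycline-inducible promoter; compound on cells about two nights before reading with doxycycline added after day one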
# * hit, by the source's call; ? = inconclusive; . = no result given.
SMILES,SKKanGAS inh,Calb FLC,CSC inhib,T cruzi inh,Beta cell apopt,Mdm2-MdmX inh,Mdm2-MdmX conf,Full FLuc ctr
COc1ccc(CCn2c(-c3ccco3)nc3nc4ccccc4nc32)cc1,15.7,7.2,-1.5,27.3,4.9,11.2,.,.
Cc1cc(N2CCN(C)CC2)nc2ccc(NC(=O)c3cccnc3Cl)cc12,-21.2,-0.8,-12.4,46.9,-5.3,-37.7,.,.
Cc1c(C(=O)NCCCN2CCCCC2)oc2ccc3c(c12)C(O)CC1(CCCCC1)O3 (stereo not drawn),-0.1,46.7,27.2,20.5,1.6,76.3*,30.2,55.2*
COc1ccc(C2CC(O)(c3ccccc3)Oc3cc(OC)cc(OC)c32)cc1 (stereo not drawn),-2.7,10.7,.,24.7,.,8.7,.,.
COc1ccc(C(=O)N2CCCC(CNC(=O)c3ccc(F)cc3)C2)cc1OC (stereo not drawn),2.1,-1.8,.,-18.0,.,-7.3,.,.
O=C(COc1ccc(Cl)cc1Br)NCC(c1ccco1)N1CCCC1 (stereo not drawn),.,.,.,.,2.2,0.6,.,.
CCn1ncc(CN2CCCC(C(=O)Nc3cccc(-c4cc5ccccc5[nH]4)c3)C2)c1C (stereo not drawn),-1.4,2.8,20.1,42.3,-1.8,58.5*,12.4,.
CC(=O)Nc1ccc(NC(=O)c2cccc3ccccc23)cc1,-21.5,-1.2,-0.2,-5.6,-6.0,12.0,.,.
C[C@@H]1NC(=O)N(c2ccc(F)cc2)C1=O,-0.7,-1.3,10.2,-4.7,-3.5,-0.9,.,.
Cc1oc(-c2ccccc2Cl)nc1Cn1cccc1C1=NC(c2ccccc2)CO1 (stereo not drawn),?,-3.4,49.0,29.2,2.5,55.5*,57.0*,89.8*
Cc1cc(C(=O)N/N=C/c2cc(Br)cc(Br)c2OC(=O)c2cccc(F)c2)n[nH]1,6.0,-7.8,?,65.5*,96.9*,51.1*,63.6*,43.0*
CC(C)=CCC/C(C)=C/CNC(=O)C[C@H]1C[C@H](C(=O)N2CCOCC2)[C@@]2(C)c3[nH]c4ccc(Cl)cc4c3CCN2C1=O,.,.,.,.,.,88.3*,12.0,.
O=C(NCC(=O)N1CCCCCCC1)c1ccc(Br)o1,-2.9,-3.0,-2.3,-12.5,-5.0,3.8,.,.
CC1CCCCC1NC(=O)CCNS(=O)(=O)c1ccc(Cl)cc1 (stereo not drawn),0.5,2.7,-4.0,-2.1,0.2,18.5,.,.
O=C(Nc1ccccc1)Nc1cccc(Cl)c1Cl,5.1,-77.0,-9.7,-12.3,13.6,-75.0,.,.
N#CCC(=O)N/N=C/c1cn(Cc2ccc(Cl)c(Cl)c2)c2ccccc12,18.5,-5.0,10.4,7.4,.,73.0*,47.4*,53.4*
CCOC(=O)c1c(C)[nH]c(C(=O)OCC(=O)Nc2sccc2C(N)=O)c1C,25.9,22.2,43.1,10.4,48.3,56.3*,59.2*,65.7*
CCN(CC)c1ccc(/C=N/N=C(N)N)c(O)c1,6.5,-0.3,66.0,42.7,9.7,61.5*,51.5*,83.4*
CCC/C(C#Cc1cc(OC)cc(OC)c1)=C1/c2ccccc2C(=O)N1c1ccccc1,.,.,11.2,.,1.3,23.8,.,.
COc1ccc(Cc2nnc(SCc3ccc([N+](=O)[O-])cc3)o2)cc1,-5.3,13.1,8.2,17.1,-18.2,60.2*,61.2*,28.9
COC(=O)c1ccccc1NC(=O)c1c(O)c2c([nH]c1=O)CCCC2,1.7,1.1,6.3,-8.4,0.4,56.2*,10.6,.
O=C(N/N=C/c1ccc2c(c1)OCO2)c1ccc2c(c1)OCCO2,0.1,-5.9,62.1,-12.9,5.6,-50.7,.,.
Cc1ccc(C(=O)N/C(=C\c2ccc(-c3ccc(Cl)cc3)o2)C(=O)NCCCN(C)C)cc1,10.0,?,6.4,55.7*,109.7*,93.3*,94.4*,52.2*
O=C(O)[C@H](Cc1c[nH]c2ccccc12)Nc1ncccc1[N+](=O)[O-],2.4,8.2,17.8,3.9,-3.2,31.7,.,.
CC(=O)Nc1ccc(S(=O)(=O)Nc2ccc3c(c2)C(=O)OC3)cc1,1.2,-3.4,.,-8.7,-0.3,-3.1,.,.
SMILES,SKKanGAS inh,Calb FLC,CSC inhib,T cruzi inh,Beta cell apopt,Mdm2-MdmX inh,Mdm2-MdmX conf,Full FLuc ctr
COc1ccc(OC)c(-c2nc(C(=O)NC3CCN(Cc4ccccc4)CC3)cc3c2[nH]c2ccccc23)c1,26.6,-1.9,-0.7,41.9,.,50.3*,20.2,.
Nc1ccc(Nc2nc3ccccc3[nH]2)cc1,5.9,-0.5,-8.0,-5.3,.,16.6,.,.
Cc1cccn2c(=O)nc(SCC(=O)N3CCN(c4ccccc4)CC3)nc12,-7.1,4.6,-10.7,4.2,.,4.0,.,.
Cc1ccc(-c2cc3onc(-c4ccccc4)c3c(=O)n2C)cc1,.,.,20.0,.,15.5,72.7*,74.5*,103.1*
Cc1cc(C(=O)N/N=C\c2cc(C(C)(C)C)ccc2O)n[nH]1,2.7,2.5,-8.5,6.8,-4.4,65.3*,59.9*,41.0*
c1ccc(CCC2CCCCN2Cc2nc(-c3ccc4c(c3)OCO4)no2)nc1 (stereo not drawn),-6.3,-16.0,6.9,27.3,-6.8,10.1,.,.
Cc1ccc(S(=O)(=O)NCCSc2nnnn2-c2ccc(C(N)=O)cc2)cc1,0.4,-6.1,-12.1,-1.6,-2.9,-7.1,.,.
CCOc1ccccc1NC(=O)C1(S(=O)(=O)c2ccc(Cl)cc2)CC1,3.2,-8.8,.,16.3,5.2,18.6,.,.
COCCNC(=O)/C(C#N)=C/c1ccc(O)c([N+](=O)[O-])c1,5.3,17.4,-5.2,0.8,4.4,15.9,.,.
O=C(NCc1ccc2c(c1)OCO2)c1nc(S(=O)(=O)Cc2ccccc2F)ncc1Cl,-17.6,0.8,?,-0.9,7.1,77.6*,52.2*,51.2*
Cc1cc(SCC(=O)N/N=C/c2ccc(O)cc2O)c(C)cc1Br,78.6*,100.6*,96.4*,62.0*,55.3,61.0*,65.8*,66.6*
Cc1ccc(Cl)cc1N1CCN(C(=O)c2noc(C)c2[N+](=O)[O-])CC1,7.5,9.9,.,-19.7,.,75.1*,75.7*,59.5*
CCc1ccccc1NC(=S)Nn1cnnc1,.,4.2,3.4,.,-5.4,-5.3,.,.
Cc1cccc(NC(=O)CN2CCN(C(=O)c3cccc(-n4cnnn4)c3)CC2)c1C,.,.,.,.,1.0,7.9,.,.
CC(C)=CCc1cc2c(=O)c3c(O)c4c(cc3oc2c(O)c1O)OC(C)C4(C)C (stereo not drawn),103.1*,94.7*,4.9,67.1*,109.1*,91.7*,39.1,63.3*
O=C(c1ccc(Cl)cc1)C1CCN(Cc2ccccc2)CC1,-3.1,-9.1,-4.5,20.4,-2.1,22.3,.,.
O=C(N/N=C/c1cc(Br)cc(Br)c1O)c1cccc(S(=O)(=O)N2CCOCC2)c1,107.3*,17.1,20.0,38.1,-10.7,59.2*,59.5*,29.6
CSc1nc(-c2ccc(C)cc2)nc(N)c1C#N,-5.7,62.0,0.9,18.1,-7.3,7.5,.,.
